Active and inactive are the calls of the source. The calls are words filed in the database; no cut-off is given here.
Legend:
[1] = Induction of 16.7 mM glucose-stimulated insulin secretion in NMRI mouse pancreatic islets at 10^-8 M after 60 mins by radioimmunoassay relative to 16.7 mM glucose control; type: functional, Pancreatic islet
Outline: (§1)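 Female NMRI mouse islets, cultured overnight, were preincubated 30 min in KRB with 3.3 mM glucose and 0.1% BSA. Single islets were then incubated 60 min at 37 °C in HEPES-KRB (pH 7.4) with 16.7 mM glucose plus compound at 10−10, 10−8 or 10−6 M, diluted from 10−4 M aqueous stock. Medium insulin was measured by RIA and expressed as fold of the 16.7 mM glucose control; 24 replicates.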

[2] = Induction of 6.6 mM glucose-stimulated insulin secretion in NMRI mouse pancreatic islets at 10^-6 M after 60 mins by radioimmunoassay; type: cell-based; conditions: pancreatic islet, 1 h, 1 µM
Outline: (§2)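 Islets from adult female NMRI mice (22–25 g), collagenase-isolated and cultured overnight in RPMI 1640 (11.1 mM glucose, 10% FCS) at 37 °C. After 30 min preincubation in KRB with 3.3 mM glucose and 0.1% BSA, single islets were incubated 60 min at 37 °C in HEPES-KRB (pH 7.4) at 3.3, 6.6, 11.1 or 16.7 mM glucose ± compound at 10−6 M. Insulin in the medium was measured by RIA, reported in ng/mL; n = 16 per treatment.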

[3] = Induction of 3.3 mM glucose-stimulated insulin secretion in NMRI mouse pancreatic islets at 10^-6 M after 60 mins by radioimmunoassay; type: cell-based; conditions: pancreatic islet, 1 h, 1 µM; outline: as §2
Pancreatic islet [4] = experiment: Upregulation of IRS1 mRNA expression in NMRI mouse pancreatic islets at 10^-8 M after 72 hrs by Taqman-based qRT-PCR analysis; type: functional, cell-based
Outline: (§3)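 Female NMRI mouse islets were exposed 72 h to compound at 10−8 M in RPMI with 11.1 mM glucose. Islets from 2–3 mice (180–200) were pooled for Trizol RNA extraction. Reverse transcription and 14-cycle preamplification preceded TaqMan real-time PCR. Data were normalized to the geometric mean of 18S and Hprt1 by the (1+efficiency)−ΔCT method and expressed as fold versus untreated control. Samples were run in triplicate, each measured in triplicate.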

Pancreatic islet [5] = experiment: Upregulation of INSR mRNA expression in NMRI mouse pancreatic islets at 10^-8 M after 72 hrs by Taqman-based qRT-PCR analysis; type: functional, cell-based; outline: as §3
Pancreatic islet [6] = experiment: Upregulation of INS2 mRNA expression in NMRI mouse pancreatic islets at 10^-8 M after 72 hrs by Taqman-based qRT-PCR analysis; type: functional, cell-based; outline: as §3
[7] = Induction of 3.3 mM glucose-stimulated insulin secretion in NMRI mouse pancreatic islets at 10^-8 M pretreated for 72 hrs in presence of 11.1 mM glucose followed by 3.3 mM glucose stimulation after 60 mins by radioimmunoassay; type: cell-based; conditions: pancreatic islet, 1 h, 0.01 µM
Outline: (§4)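 Islets from female NMRI mice were cultured 72 h in RPMI with 11.1 mM glucose and 10% FCS, ± compound at 10−8 M final. They were rinsed and preincubated 30 min in KRB with 3.3 mM glucose and 0.1% BSA. Single islets were then stimulated 60 min at 37 °C with 3.3 or 16.7 mM glucose. Insulin was measured by RIA as fold of the 16.7 mM glucose control; 24 replicates.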

Pancreatic islet [8] = experiment: Induction of 16.7 mM glucose-stimulated insulin secretion in NMRI mouse pancreatic islets at 10^-6 M after 60 mins by radioimmunoassay; type: functional, cell-based; outline: as §2
Pancreatic islet [9] = experiment: Upregulation of PDX1 mRNA expression in NMRI mouse pancreatic islets at 10^-8 M after 72 hrs by Taqman-based qRT-PCR analysis; type: functional, cell-based; outline: as §3
Pancreatic islet [10] = experiment: Upregulation of INS1 mRNA expression in NMRI mouse pancreatic islets at 10^-8 M after 72 hrs by Taqman-based qRT-PCR analysis; type: functional, cell-based; outline: as §3
[11] = Induction of 16.7 mM glucose-stimulated insulin secretion in NMRI mouse pancreatic islets at 10^-10 M after 60 mins by radioimmunoassay relative to 16.7 mM glucose control; type: functional, Pancreatic islet; outline: as §1
[12] = Induction of 16.7 mM glucose-stimulated insulin secretion in NMRI mouse pancreatic islets at 10^-8 M pretreated for 72 hrs in presence of 11.1 mM glucose followed by 16.7 mM glucose stimulation after 60 mins by radioimmunoassay relative to 16.7 mM glucose control; type: functional, Pancreatic islet; outline: as §4
Pancreatic islet [13] = experiment: Upregulation of […] mRNA expression in NMRI mouse pancreatic islets at 10^-8 M after 72 hrs by Taqman-based qRT-PCR analysis; type: functional, cell-based; outline: as §3
[14] = Induction of 16.7 mM glucose-stimulated insulin secretion in NMRI mouse pancreatic islets at 10^-6 M after 60 mins by radioimmunoassay relative to 16.7 mM glucose control; type: functional, Pancreatic islet; outline: as §1
Pancreatic islet [15] = experiment: Upregulation of GCGR mRNA expression in NMRI mouse pancreatic islets at 10^-8 M after 72 hrs by Taqman-based qRT-PCR analysis; type: functional, cell-based; outline: as §3
Pancreatic islet [16] = experiment: Upregulation of GLUT2 mRNA expression in NMRI mouse pancreatic islets at 10^-8 M after 72 hrs by Taqman-based qRT-PCR analysis; type: functional, cell-based; outline: as §3
Pancreatic islet [17] = experiment: (§5) Induction of 11.1 mM glucose-stimulated insulin secretion in NMRI mouse pancreatic islets at 10^-6 M after 60 mins by radioimmunoassay relative to control; type: functional; outline: as §2
[18] = as §5; type: functional, Pancreatic islet; outline: as §2

O=c1cc(-c2ccc(O)cc2)oc2c([C@@H]3O[C@H](CO)[C@@H](O)[C@H](O)[C@H]3O)c(O)c([C@@H]3O[C@H](CO)[C@@H](O)[C@H](O)[C@H]3O)c(O)c12
fold change (FC) [1]: 2.3
Activity [2]: Non-Toxic
Activity [3]: Non-Toxic
Activity (Pancreatic islet [4]): inactive
Activity (Pancreatic islet [5]): Active
Activity (Pancreatic islet [6]): inactive
Activity [7]: Non-Toxic
Activity (Pancreatic islet [8]): Active
Activity (Pancreatic islet [9]): inactive
Activity (Pancreatic islet [10]): inactive
fold change (FC) [11]: 2.5
fold change (FC) [12]: 2.2
Activity (Pancreatic islet [13]): inactive
fold change (FC) [14]: 2.3
Activity (Pancreatic islet [15]): inactive
Activity (Pancreatic islet [16]): inactive

O=C(O)/C=C/c1ccc(O)c(O)c1 [CAFFEIC ACID]
fold change (FC) [1]: 1.7
Activity [2]: Non-Toxic
Activity [3]: Non-Toxic
Activity (Pancreatic islet [4]): inactive
Activity (Pancreatic islet [5]): inactive
Activity (Pancreatic islet [6]): inactive
Activity [7]: Non-Toxic
Activity (Pancreatic islet [8]): Active
Activity (Pancreatic islet [9]): Active
Activity (Pancreatic islet [10]): inactive
fold change (FC) [12]: 1.5
Activity (Pancreatic islet [13]): Active
Activity (Pancreatic islet [17]): inactive
fold change (FC) [14]: 2
Activity (Pancreatic islet [15]): inactive
Activity (Pancreatic islet [16]): Active

O=C(/C=C/c1ccc(O)c(O)c1)O[C@@H](C(=O)O)[C@@H](O)C(=O)O [CAFTARIC ACID]
fold change (FC) [1]: 5.1
Activity [2]: Non-Toxic
Activity [3]: Non-Toxic
Activity (Pancreatic islet [4]): inactive
Activity (Pancreatic islet [5]): Active
Activity (Pancreatic islet [6]): Active
Activity [7]: Non-Toxic
Activity (Pancreatic islet [8]): Active
Activity (Pancreatic islet [9]): inactive
Activity (Pancreatic islet [10]): Active
fold change (FC) [11]: 2.8
fold change (FC) [12]: 3.2
Activity (Pancreatic islet [13]): inactive
fold change (FC) [14]: 5.5
Activity (Pancreatic islet [15]): inactive
Activity (Pancreatic islet [16]): inactive

O=C(/C=C/c1ccc(O)c(O)c1)O[C@@H](C(=O)O)[C@@H](OC(=O)/C=C/c1ccc(O)c(O)c1)C(=O)O [CICHORIC ACID]
fold change (FC) [1]: 1.9
Activity [2]: Non-Toxic
Activity [3]: Non-Toxic
Activity (Pancreatic islet [4]): Active
Activity (Pancreatic islet [5]): Active
Activity (Pancreatic islet [6]): Active
Activity [7]: Non-Toxic
Activity (Pancreatic islet [8]): Active
Activity (Pancreatic islet [9]): Active
Activity (Pancreatic islet [10]): Active
fold change (FC) [11]: 1.8
fold change (FC) [12]: 3.5
Activity (Pancreatic islet [13]): inactive
fold change (FC) [14]: 4.1
Activity (Pancreatic islet [15]): inactive
Activity (Pancreatic islet [16]): inactive

O=C(/C=C/c1ccc(O)c(O)c1)O[C@H](Cc1ccc(O)c(O)c1)C(=O)O [ROSMARINIC ACID]
fold change (FC) [1]: 2.8
Activity [2]: Non-Toxic
Activity [3]: Non-Toxic
Activity (Pancreatic islet [4]): Active
Activity (Pancreatic islet [5]): Active
Activity (Pancreatic islet [6]): Active
Activity [7]: Non-Toxic
Activity (Pancreatic islet [8]): Active
Activity (Pancreatic islet [9]): Active
Activity (Pancreatic islet [10]): Active
fold change (FC) [11]: 3.3
fold change (FC) [12]: 3.4
Activity (Pancreatic islet [13]): inactive
Activity [18]: 68%
fold change (FC) [14]: 4.9
Activity (Pancreatic islet [15]): inactive
Activity (Pancreatic islet [16]): Active

Source: ChEMBL document CHEMBL4138207, “Phenolic Substances from Ocimum Species Enhance Glucose-Stimulated Insulin Secretion and Modulate the Expression of Key Insulin Regulatory Genes in Mice Pancreatic Islets” (J Nat Prod, 2017)
